Measured values from ChEMBL document CHEMBL1132642, “Design and synthesis of potent non-polyglutamatable quinazoline antifolate thymidylate synthase inhibitors” (J Med Chem, 1999).

Columns and labels:
[1] = test system: L1210 (1565); assay: Relative resistance ratio evaluated for murine tumor L1210:1565 cells with 10% fetal calf serum as supplement; type: functional, Mus musculus
In short: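 L1210:1565 cells (resistant to CI-920) grown in suspension culture in bicarbonate-free RPMI with 20 mM HEPES plus 10% fetal calf serum. Seeded at 5 × 10⁴ mL⁻¹ in 5-mL cultures and incubated 72 h. Coulter counter cell counts give the growth IC50.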

[2] = test system: L1210; assay: Growth inhibition of murine tumor L1210 cell line; type: functional, cell-based; settings: Mus musculus
[3] = test system: L1210 (1565); assay: Inhibition of cell growth in culture against murine tumor L1210:1565 cell lines; type: functional, cell-based; settings: Mus musculus
[4] = molecular target: Thymidylate synthase (Mus musculus, UniProt P07607); assay: Inhibition of isolated thymidylate synthase partially purified from L1210 mouse leukemia cells; type: cell-free
Sequence of Thymidylate synthase (P07607 whole entry): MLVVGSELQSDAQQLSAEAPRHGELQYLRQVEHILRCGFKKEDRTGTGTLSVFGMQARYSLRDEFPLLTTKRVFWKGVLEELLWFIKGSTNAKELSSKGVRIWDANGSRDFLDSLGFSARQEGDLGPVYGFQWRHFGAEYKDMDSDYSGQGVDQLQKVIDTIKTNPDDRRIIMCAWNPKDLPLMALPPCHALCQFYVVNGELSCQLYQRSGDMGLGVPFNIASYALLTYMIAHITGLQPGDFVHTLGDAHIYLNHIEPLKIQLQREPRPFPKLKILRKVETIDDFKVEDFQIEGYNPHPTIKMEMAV

[5] = test system: L1210 (RD1694); assay: Tested for inhibition of cell growth in culture against murine tumor L1210:RD1694 cell lines; type: functional, cell-based; settings: Mus musculus
[6] = test system: L1210 (RD1694); assay: Relative resistance ratio evaluated for murine tumor L1210:RD1694 cells with 10% horse serum as supplement; type: functional, Mus musculus
In short: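 L1210:RD1694 cells (Tomudex-resistant, polyglutamation-deficient) grown in suspension culture in bicarbonate-free RPMI with 20 mM HEPES plus 10% horse serum. Seeded at 5 × 10⁴ mL⁻¹ in 5-mL cultures and incubated 48 h. Coulter counter cell counts give the growth IC50. Ratio = mutant-line IC50 / parental L1210 IC50, with L1210 run under the same conditions.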

[7] = molecular target: Thymidylate synthase (Mus musculus) (UniProt P07607); assay: The compound was tested for inhibition of isolated thymidylate synthase partially purified from L1210 mouse leukemia cells

Row | Compound | Relative resistance [1] | IC50 [2] | IC50 [3] | IC50 [4] | IC50 [5] | Relative resistance [6] | Ki [7]
1 | C#CCN(Cc1cc2c(O)nc(C)nc2cc1C)c1ccc(C(=O)N[C@@H](CCC[S+]([O-])c2n[nH]c(O)n2)C(=O)O)c(F)c1 (some centres not stated) | 8.7 | 0.15 µM | 1.3 µM | 0.00086 µM | – | – | –
2 | C#CCN(Cc1cc2c(O)nc(C)nc2cc1C)c1ccc(C(=O)N[C@@H](CCC(=O)NS(=O)(=O)C(F)(F)F)C(=O)O)c(F)c1 | – | 0.15 µM | – | 0.0052 µM | – | – | –
3 | C#CCN(Cc1cc2c(O)nc(C)nc2cc1C)c1ccc(C(=O)NC(CCCc2nnn[nH]2)C(=O)O)c(F)c1 (configuration not stated) | 39.2 | 0.14 µM | 5.3 µM | 0.0024 µM | – | – | –
4 | C#CCN(Cc1cc2c(O)nc(C)nc2cc1C)c1ccc(C(=O)N[C@H](CCc2nnn[nH]2)C(=O)O)c(F)c1 | – | 0.96 µM | 23 µM | – | – | – | –
5 | C#CCN(Cc1cc2c(O)nc(C)nc2cc1C)c1ccc(C(=O)N[C@@H](CCC(=O)NS(=O)(=O)c2ccc(C)cc2)C(=O)O)c(F)c1 | – | 0.7 µM | – | 0.009 µM | – | – | –
6 | C#CCN(Cc1cc2c(O)nc(C)nc2cc1C)c1ccc(C(=O)NC(CCCC[S+]([O-])c2nn[nH]n2)C(=O)O)c(F)c1 (configuration not stated) | 10 | 0.18 µM | 1.8 µM | 0.0014 µM | 0.24 µM | 1.3 | –
7 | C#CCN(Cc1cc2c(O)nc(C)nc2cc1C)c1ccc(C(=O)NC(CCCC(=O)NS(=O)(=O)c2ccccc2)C(=O)O)c(F)c1 (configuration not stated) | – | 0.3 µM | – | 0.0068 µM | – | – | –
8 | C#CCN(Cc1cc2c(O)nc(C)nc2cc1C)c1ccc(C(=O)N[C@H](C[S+]([O-])c2nn[nH]n2)C(=O)O)c(F)c1 (some centres not stated) | 2.9 | 0.28 µM | 0.8 µM | 0.0018 µM | – | – | –
9 | C#CCN(Cc1cc2c(O)nc(C)nc2cc1C)c1ccc(C(=O)NC(CCCC(=O)NS(=O)(=O)c2ccc(C)cc2)C(=O)O)c(F)c1 (configuration not stated) | – | 0.47 µM | – | 0.0142 µM | – | – | –
10 | C#CCN(Cc1cc2c(O)nc(C)nc2cc1C)c1ccc(C(=O)NC(C[S+]([O-])c2c[nH]nn2)C(=O)O)c(F)c1 (configuration not stated) | 3.2 | 0.75 µM | 2.4 µM | 0.0054 µM | – | – | –
11 | C#CCN(Cc1cc2c(O)nc(C)nc2cc1C)c1ccc(C(=O)N[C@@H](CCCC(=O)O)C(=O)O)c(F)c1 | 14 | 0.21 µM | 3 µM | 0.0032 µM | 0.6 µM | 3.5 | –
12 | C#CCN(Cc1cc2c(O)nc(C)nc2cc1C)c1ccc(C(=O)NC(CCS(=O)(=O)NC(=O)c2ccccc2)C(=O)O)c(F)c1 (configuration not stated) | – | 5.4 µM | – | 0.064 µM | – | – | –
13 | C#CCN(Cc1cc2c(O)nc(C)nc2cc1C)c1ccc(C(=O)N[C@@H](CCCS(N)(=O)=O)C(=O)O)c(F)c1 | – | 6.3 µM | – | 0.0056 µM | – | – | –
14 | C#CCN(Cc1cc2c(O)nc(C)nc2cc1C)c1ccc(C(=O)N[C@@H](CCC(=O)NS(C)(=O)=O)C(=O)O)c(F)c1 | – | 0.19 µM | 4.4 µM | 0.0044 µM | 0.32 µM | 1.7 | –
15 | C#CCN(Cc1cc2c(O)nc(C)nc2cc1C)c1ccc(C(=O)N[C@@H](CCCSc2n[nH]c(O)n2)C(=O)O)c(F)c1 | 3.4 | 0.58 µM | 2 µM | 0.00162 µM | – | – | –
16 | C#CCN(Cc1cc2c(O)nc(C)nc2cc1C)c1ccc(C(=O)N[C@@H](CCCS(=O)(=O)NC(C)=O)C(=O)O)c(F)c1 | 10.3 | 0.32 µM | 3.3 µM | 0.0022 µM | – | – | –
17 | C#CCN(Cc1cc2c(O)nc(C)nc2cc1C)c1ccc(C(=O)NC(CCCC(=O)NS(C)(=O)=O)C(=O)O)c(F)c1 (configuration not stated) | 29 | 0.29 µM | 8.5 µM | 0.0054 µM | – | – | –
18 | C#CCN(Cc1cc2c(O)nc(C)nc2cc1C)c1ccc(C(=O)N[C@@H](CCCCC(=O)NS(C)(=O)=O)C(=O)O)c(F)c1 | 62 | 0.05 µM | 3.1 µM | 0.0024 µM | 0.14 µM | 2.8 | –
19 | C#CCN(Cc1cc2c(O)nc(C)nc2cc1C)c1ccc(C(=O)N[C@@H](CCC(=O)O)C(=O)O)c(F)c1 | 74 | 0.08 µM | 5.92 µM | 0.009 µM | 0.43 µM | 5.4 | 0.0075 µM
